{"data": "Results pooled from the literature", "note": "Lines come from different studies, so protocols differ."}
{"SMILES": "CC(C)(O)c1ccccc1-c1ccc2[nH]c(/C=C/c3ccc(C(F)(F)F)cc3)nc2c1", "host": "male human", "medium": "plasma", "route": "oral", "dose": "15 mg", "setting": "single dose, fasted", "measurement": "AUC(0-t)", "result": "1010 ng·h/mL"}
{"SMILES": "Cn1c(=O)oc2ccc(-c3ccc(C[C@@H](C#N)NC(=O)[C@@H]4CNCCCO4)cc3)cc21", "host": "male human", "medium": "plasma", "route": "oral", "dose": "50 mg", "setting": "single dose, healthy volunteers", "measurement": "AUC", "result": "17.6 µM·h"}
{"SMILES": "CN(C(=O)n1cnc(-c2ccc[n+]([O-])c2)c1)C1CCCCC1", "host": "male cynomolgus monkey", "medium": "plasma", "route": "oral", "dose": "0.1 mg/kg", "measurement": "Tmax", "result": "1 h"}
{"SMILES": "CC(C)n1cc(C#N)c2cc(-n3cc(C(=O)O)cn3)ccc21", "host": "human", "medium": "plasma", "route": "oral", "dose": "400 mg", "setting": "single dose, fasted, healthy volunteers", "measurement": "AUC(0-inf)", "result": "92000 ng·h/mL"}
{"SMILES": "CC(C)Oc1cccc(-c2cnc(N3CCC(C(N)=O)CC3)s2)c1", "host": "male Swiss mouse", "medium": "brain", "route": "oral", "dose": "30 mg/kg", "setting": "single dose", "measurement": "tissue/plasma ratio", "result": 0.29}
{"SMILES": "Fc1ccc(COC2CCN(Cc3ccc4[nH]cnc4c3)CC2)cc1F", "host": "mouse", "medium": "brain", "route": "intraperitoneal", "dose": "5 mg/kg", "measurement": "unbound tissue/plasma ratio", "result": 3.7}
{"SMILES": "CC(C)(C)c1ccc(O)c(CN(Cc2cc(C(C)(C)C)ccc2O)C2CCC(NC(N)=O)CC2)c1 (centres unmarked)", "host": "male C57BL/6 mouse", "medium": "brain", "route": "intraperitoneal", "dose": "10 mg/kg", "setting": "single dose", "measurement": "tissue/plasma ratio", "result": 0.79}
{"SMILES": "CCN(CC)C(=O)[C@@]1(c2ccccc2)C[C@H]1CN", "host": "male cynomolgus monkey", "medium": "plasma", "route": "oral", "dose": "30 mg/kg", "measurement": "Tmax", "result": "4 h"}
{"SMILES": "COc1ccc([C@@H]2CN(C(=O)[C@@H](O)CO)C[C@@]2(C)[C@@H](C)O)cc1OC1CN(c2ccc(C)cn2)C1", "host": "human", "medium": "plasma", "route": "oral", "dose": "30 mg", "setting": "single dose, healthy volunteers", "measurement": "AUC(0-inf)", "result": "6330 ng·h/mL"}
{"SMILES": "COc1cc(C(=O)NC2CCN(C)CC2)c(F)cc1Nc1ncc(C(F)(F)F)c(Oc2cccc3c2C(=O)N(C)C3)n1", "host": "human", "medium": "plasma", "route": "oral", "dose": "10 mg", "setting": "multiple doses, once daily, steady state, patients", "measurement": "AUC", "result": "0.816 µM·h"}
{"SMILES": "CCc1nc2c(C)cc(N3CCN(CC(=O)N4CC(O)C4)CC3)cn2c1N(C)c1nc(-c2ccc(F)cc2)c(C#N)s1", "host": "human", "medium": "plasma", "route": "oral", "dose": "1000 mg", "setting": "single dose, fed, healthy volunteers", "measurement": "AUC(0-inf)", "result": "66000 ng·h/mL"}
